According to ChEMBL document CHEMBL3734760 (Bioorg Med Chem Lett, 2015):

What was measured:
Canis familiaris = test: Dose normalized AUC in dog at 1 mg/kg, iv and 2 mg/kg, po; assay type: ADME, organism-based, Canis lupus familiaris; conditions: in vivo
In short: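 Dogs were dosed 1 mg/kg iv and 2 mg/kg po. AUC is reported normalized to dose in µM h/mg/kg.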

[1] = target: Voltage-gated inwardly rectifying potassium channel KCNH2 (Homo sapiens, UniProt Q12809); test: Inhibition of human ERG assessed as reduction in IKr current
Voltage-gated inwardly rectifying potassium channel KCNH2, sequence (Q12809 whole entry): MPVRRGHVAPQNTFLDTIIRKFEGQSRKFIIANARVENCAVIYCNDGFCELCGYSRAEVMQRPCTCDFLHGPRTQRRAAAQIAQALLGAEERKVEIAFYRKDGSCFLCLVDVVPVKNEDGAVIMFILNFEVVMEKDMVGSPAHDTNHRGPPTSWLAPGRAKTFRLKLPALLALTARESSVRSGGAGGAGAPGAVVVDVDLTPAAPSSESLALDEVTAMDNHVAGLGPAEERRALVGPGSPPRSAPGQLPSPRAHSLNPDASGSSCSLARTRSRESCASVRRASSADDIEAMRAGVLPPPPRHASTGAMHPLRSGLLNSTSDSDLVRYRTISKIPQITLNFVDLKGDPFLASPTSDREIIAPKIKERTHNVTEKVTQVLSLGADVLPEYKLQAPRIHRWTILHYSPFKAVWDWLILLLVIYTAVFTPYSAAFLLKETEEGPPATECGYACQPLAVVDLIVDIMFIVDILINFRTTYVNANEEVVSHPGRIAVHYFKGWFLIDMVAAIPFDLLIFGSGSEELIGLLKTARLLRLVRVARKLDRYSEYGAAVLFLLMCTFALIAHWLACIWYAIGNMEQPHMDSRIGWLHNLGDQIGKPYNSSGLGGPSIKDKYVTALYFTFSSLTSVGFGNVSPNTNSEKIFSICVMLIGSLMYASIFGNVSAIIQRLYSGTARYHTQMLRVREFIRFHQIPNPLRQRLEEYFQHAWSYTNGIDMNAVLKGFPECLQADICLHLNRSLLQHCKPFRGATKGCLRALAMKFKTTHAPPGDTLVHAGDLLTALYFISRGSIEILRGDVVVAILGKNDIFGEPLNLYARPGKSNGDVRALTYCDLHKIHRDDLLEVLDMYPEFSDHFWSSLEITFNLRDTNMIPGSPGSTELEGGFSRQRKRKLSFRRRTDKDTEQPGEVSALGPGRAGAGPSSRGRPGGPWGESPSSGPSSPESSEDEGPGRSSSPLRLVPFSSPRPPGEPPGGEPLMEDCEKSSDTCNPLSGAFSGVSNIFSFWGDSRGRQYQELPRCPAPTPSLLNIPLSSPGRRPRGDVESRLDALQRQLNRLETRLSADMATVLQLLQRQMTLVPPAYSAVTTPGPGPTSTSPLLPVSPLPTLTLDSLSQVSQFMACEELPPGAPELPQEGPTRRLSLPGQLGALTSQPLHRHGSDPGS

[2] = target: Voltage-dependent L-type calcium channel subunit alpha-1C (Homo sapiens, UniProt Q13936); test: […]
Voltage-dependent L-type calcium channel subunit alpha-1C, sequence (Q13936 whole entry): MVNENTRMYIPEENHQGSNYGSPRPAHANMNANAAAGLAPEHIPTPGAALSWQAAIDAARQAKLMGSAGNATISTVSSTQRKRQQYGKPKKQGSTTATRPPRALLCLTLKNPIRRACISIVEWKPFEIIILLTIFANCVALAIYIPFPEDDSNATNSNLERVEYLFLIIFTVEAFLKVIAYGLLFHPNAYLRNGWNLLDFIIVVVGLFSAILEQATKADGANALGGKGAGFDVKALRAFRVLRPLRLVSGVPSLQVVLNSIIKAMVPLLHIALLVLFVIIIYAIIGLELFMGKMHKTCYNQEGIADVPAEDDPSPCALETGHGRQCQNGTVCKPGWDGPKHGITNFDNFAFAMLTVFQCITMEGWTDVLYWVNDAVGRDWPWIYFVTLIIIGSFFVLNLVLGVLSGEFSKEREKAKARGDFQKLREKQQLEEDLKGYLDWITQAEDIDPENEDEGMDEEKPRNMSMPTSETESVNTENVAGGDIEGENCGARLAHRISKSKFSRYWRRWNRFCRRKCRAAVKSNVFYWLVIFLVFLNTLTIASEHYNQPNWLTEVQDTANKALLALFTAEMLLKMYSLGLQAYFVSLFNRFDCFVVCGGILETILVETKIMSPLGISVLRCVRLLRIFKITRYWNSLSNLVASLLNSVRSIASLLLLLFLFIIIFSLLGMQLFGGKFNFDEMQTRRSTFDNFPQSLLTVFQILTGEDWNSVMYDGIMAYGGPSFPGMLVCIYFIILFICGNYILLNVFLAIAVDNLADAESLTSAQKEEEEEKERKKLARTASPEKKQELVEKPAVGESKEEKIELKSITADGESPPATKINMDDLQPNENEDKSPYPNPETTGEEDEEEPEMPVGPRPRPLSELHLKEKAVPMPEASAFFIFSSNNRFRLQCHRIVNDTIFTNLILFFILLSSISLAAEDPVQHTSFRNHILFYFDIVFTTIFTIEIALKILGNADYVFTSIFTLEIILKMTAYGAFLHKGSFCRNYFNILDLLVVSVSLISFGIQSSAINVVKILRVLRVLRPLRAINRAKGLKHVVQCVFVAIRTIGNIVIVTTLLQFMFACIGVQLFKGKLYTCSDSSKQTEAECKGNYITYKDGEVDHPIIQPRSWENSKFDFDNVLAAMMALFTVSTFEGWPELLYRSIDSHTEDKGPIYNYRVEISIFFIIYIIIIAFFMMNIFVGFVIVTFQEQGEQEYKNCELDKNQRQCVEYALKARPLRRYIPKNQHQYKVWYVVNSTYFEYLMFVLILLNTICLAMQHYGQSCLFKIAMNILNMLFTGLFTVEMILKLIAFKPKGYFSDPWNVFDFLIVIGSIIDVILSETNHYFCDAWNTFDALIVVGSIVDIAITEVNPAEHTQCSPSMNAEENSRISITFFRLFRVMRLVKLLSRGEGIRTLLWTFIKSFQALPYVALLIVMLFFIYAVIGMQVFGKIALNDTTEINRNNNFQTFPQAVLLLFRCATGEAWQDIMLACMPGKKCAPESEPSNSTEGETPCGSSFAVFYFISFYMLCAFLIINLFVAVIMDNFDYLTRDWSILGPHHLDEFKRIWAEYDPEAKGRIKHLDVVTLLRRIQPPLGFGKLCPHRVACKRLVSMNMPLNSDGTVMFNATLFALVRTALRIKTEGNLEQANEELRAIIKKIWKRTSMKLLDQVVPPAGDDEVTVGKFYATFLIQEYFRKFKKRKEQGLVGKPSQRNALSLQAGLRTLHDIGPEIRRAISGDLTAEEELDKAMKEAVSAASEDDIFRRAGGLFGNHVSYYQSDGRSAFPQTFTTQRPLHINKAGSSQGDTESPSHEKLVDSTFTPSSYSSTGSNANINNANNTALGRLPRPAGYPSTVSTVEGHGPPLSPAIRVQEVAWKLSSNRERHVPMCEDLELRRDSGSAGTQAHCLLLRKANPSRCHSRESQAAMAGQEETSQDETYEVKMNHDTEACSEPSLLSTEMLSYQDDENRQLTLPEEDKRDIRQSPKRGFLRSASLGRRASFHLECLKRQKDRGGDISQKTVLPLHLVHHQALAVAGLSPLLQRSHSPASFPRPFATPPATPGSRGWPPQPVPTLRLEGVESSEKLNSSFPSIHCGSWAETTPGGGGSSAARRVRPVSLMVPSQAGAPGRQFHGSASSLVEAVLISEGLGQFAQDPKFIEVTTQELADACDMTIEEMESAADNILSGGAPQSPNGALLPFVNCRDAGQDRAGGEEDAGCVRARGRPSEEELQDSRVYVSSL

Prolyl endopeptidase FAP = target: T1, Prolyl endopeptidase FAP (Bos taurus, UniProt A5D7B7); test: Inhibition of bovine serum FAP
T1 sequence (A5D7B7 whole entry): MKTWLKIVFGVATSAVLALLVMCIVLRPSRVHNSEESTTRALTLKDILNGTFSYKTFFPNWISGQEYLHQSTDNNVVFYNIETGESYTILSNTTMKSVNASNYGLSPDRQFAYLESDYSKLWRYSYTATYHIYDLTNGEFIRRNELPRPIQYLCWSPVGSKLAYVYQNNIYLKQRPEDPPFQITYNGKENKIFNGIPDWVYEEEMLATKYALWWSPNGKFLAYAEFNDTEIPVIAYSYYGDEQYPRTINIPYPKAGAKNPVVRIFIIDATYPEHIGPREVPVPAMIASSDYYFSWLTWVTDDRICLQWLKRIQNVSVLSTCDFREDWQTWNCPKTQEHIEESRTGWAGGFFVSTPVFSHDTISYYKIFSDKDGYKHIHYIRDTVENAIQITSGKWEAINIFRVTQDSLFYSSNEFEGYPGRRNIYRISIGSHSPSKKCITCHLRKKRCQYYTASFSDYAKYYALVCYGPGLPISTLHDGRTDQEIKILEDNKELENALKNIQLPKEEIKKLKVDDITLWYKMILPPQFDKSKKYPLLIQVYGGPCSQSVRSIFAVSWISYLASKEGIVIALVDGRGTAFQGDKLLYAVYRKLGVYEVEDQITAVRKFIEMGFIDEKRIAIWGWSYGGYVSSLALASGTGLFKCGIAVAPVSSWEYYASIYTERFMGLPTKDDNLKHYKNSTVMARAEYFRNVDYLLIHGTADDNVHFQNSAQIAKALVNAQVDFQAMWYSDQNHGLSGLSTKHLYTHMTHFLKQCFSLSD

[3] = Plasma clearance in rat at 1 mg/kg, iv and 2 mg/kg, po; assay type: ADME, organism-based
In short: (§1)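 Rats received 1 mg/kg iv plus 2 mg/kg po, or 0.4 mg/kg iv alone. Plasma clearance is reported in ml/min/kg, half-life in h, and AUC normalized to dose in µM h/mg/kg.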

Dipeptidyl peptidase 2 = Dipeptidyl peptidase 2 (Homo sapiens, UniProt Q9UHL4); test: Inhibition of N-terminal FLAG tagged human QPP expressed in Sf9 cells using Nle-Pro-AMC substrate after 30 mins by plate reader analysis
Dipeptidyl peptidase 8 = Dipeptidyl peptidase 8 (Homo sapiens, UniProt Q6V1X1); test: Inhibition of C-terminal His-tagged DPP8 (unknown origin) expressed in COS7 cells using H-Ala-Pro-pNA substrate preincubated for 15 mins; assay type: cell-based, COS-7
Dipeptidyl peptidase 8, sequence (Q6V1X1 whole entry): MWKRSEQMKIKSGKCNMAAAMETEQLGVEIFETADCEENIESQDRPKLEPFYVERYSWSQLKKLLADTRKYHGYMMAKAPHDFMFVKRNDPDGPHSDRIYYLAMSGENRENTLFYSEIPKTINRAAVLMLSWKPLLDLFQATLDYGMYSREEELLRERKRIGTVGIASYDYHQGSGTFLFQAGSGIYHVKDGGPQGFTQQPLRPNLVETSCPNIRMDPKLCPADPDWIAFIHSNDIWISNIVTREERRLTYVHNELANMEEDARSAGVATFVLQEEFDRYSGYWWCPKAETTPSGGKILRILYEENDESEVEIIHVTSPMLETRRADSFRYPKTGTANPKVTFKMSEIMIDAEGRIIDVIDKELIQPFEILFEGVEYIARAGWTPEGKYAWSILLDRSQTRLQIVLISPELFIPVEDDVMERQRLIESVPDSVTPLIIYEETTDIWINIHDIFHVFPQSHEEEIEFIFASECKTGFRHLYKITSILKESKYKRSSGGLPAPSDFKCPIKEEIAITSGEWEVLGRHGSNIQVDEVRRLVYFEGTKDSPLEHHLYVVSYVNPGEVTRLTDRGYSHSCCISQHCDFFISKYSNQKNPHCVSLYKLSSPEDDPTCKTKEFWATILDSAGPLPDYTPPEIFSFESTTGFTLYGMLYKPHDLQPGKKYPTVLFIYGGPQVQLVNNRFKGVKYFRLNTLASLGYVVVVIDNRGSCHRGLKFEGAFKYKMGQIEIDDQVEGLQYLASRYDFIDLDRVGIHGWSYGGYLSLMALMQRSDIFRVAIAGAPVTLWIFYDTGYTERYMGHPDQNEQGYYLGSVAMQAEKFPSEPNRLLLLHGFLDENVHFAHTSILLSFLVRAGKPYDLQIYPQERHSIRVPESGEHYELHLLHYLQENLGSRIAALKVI

Rattus norvegicus = test: Dose normalized AUC in rat at 1 mg/kg, iv and 2 mg/kg, po; assay type: ADME, organism-based; conditions: in vivo; in short: as §1
[4] = Half life in rat at 1 mg/kg, iv and 2 mg/kg, po; assay type: ADME, organism-based; conditions: in vivo; in short: as §1
[5] = Plasma clearance in dog at 1 mg/kg, iv and 2 mg/kg, po; assay type: ADME, organism-based, Canis lupus familiaris
[6] = Oral bioavailability in rat at 2 mg/kg; assay type: ADME, organism-based; conditions: in vivo; in short: as §1
[7] = Half life in dog at 1 mg/kg, iv and 2 mg/kg, po; assay type: ADME, organism-based, Canis lupus familiaris; conditions: in vivo
[8] = Oral bioavailability in dog at 2 mg/kg; assay type: ADME, organism-based, Canis lupus familiaris; conditions: in vivo

Row | SMILES | IC50 (Prolyl endopeptidase FAP) [µM] | clearance [3] [mL/min/kg] | IC50 (Dipeptidyl peptidase 2) [µM] | IC50 (Dipeptidyl peptidase 8) [µM] | AUC/dose (Rattus norvegicus) [µM·h/mg/kg] | half-life [4] [h] | further results
1 | N[C@H]1C[C@@H](N2Cc3cn[nH]c3C2)CO[C@@H]1c1cc(F)ccc1F | > 100 |  |  |  |  |  | AUC/dose (Canis familiaris): 16 µM·h/mg/kg; IC50 [1]: > 30 µM; IC50 [2]: > 30 µM
2 | N[C@H]1C[C@@H](N2Cc3cnn(S(=O)(=O)C4CCCC4)c3C2)CO[C@@H]1c1cc(F)ccc1F | 26 | 96 | > 100 | > 100 | 0.4 | 0.5 | 
3 | CS(=O)(=O)Nc1n[nH]c2c1CN([C@H]1CO[C@H](c3cc(F)ccc3F)[C@@H](N)C1)C2 | 8.8 | 16 | > 100 | > 100 | 2.5 | 2 | 
4 | CCS(=O)(=O)Nc1n[nH]c2c1CN([C@H]1CO[C@H](c3cc(F)ccc3F)[C@@H](N)C1)C2 | 32 | 12 |  |  | 3.4 | 2.1 | 
5 | CCCS(=O)(=O)n1cc2c(n1)CN([C@H]1CO[C@H](c3cc(F)ccc3F)[C@@H](N)C1)C2 | > 100 |  | > 100 | > 100 |  |  | 
6 | N[C@H]1C[C@@H](N2Cc3[nH]nc(NC(=O)C4CC4)c3C2)CO[C@@H]1c1cc(F)ccc1F | 22 | 64 | > 100 | > 100 | 0.6 | 5.5 | 
7 | N[C@H]1C[C@@H](N2Cc3[nH]nc(NS(=O)(=O)C4CC4)c3C2)CO[C@@H]1c1cc(F)ccc1F | 3.8 | 24 | > 100 |  | 1.6 | 1.5 | 
8 | N[C@H]1C[C@@H](N2Cc3[nH]nc(NC(=O)c4nccs4)c3C2)CO[C@@H]1c1cc(F)ccc1F | 40 |  |  |  |  |  | 
9 | CCS(=O)(=O)n1cc2c(n1)CN([C@H]1CO[C@H](c3cc(F)ccc3F)[C@@H](N)C1)C2 | 69 | 1.6 | > 100 | > 100 | 22 | 5.2 | AUC/dose (Canis familiaris): 25 µM·h/mg/kg; clearance [5]: 3.3 mL/min/kg; bioavailability [6]: 84%; half-life [7]: 13 h; IC50 [1]: > 60 µM; bioavailability [8]: 100%; IC50 [2]: > 30 µM
10 | N[C@H]1C[C@@H](N2Cc3cn(S(=O)(=O)C4CC4)nc3C2)CO[C@@H]1c1cc(F)ccc1F | > 100 | 0.9 |  | > 100 | 47 | 6.2 | AUC/dose (Canis familiaris): 25 µM·h/mg/kg; clearance [5]: 1.6 mL/min/kg; half-life [7]: 17 h; bioavailability [8]: 90%; IC50 [2]: > 30 µM
11 | N[C@H]1C[C@@H](N2Cc3[nH]nc(NS(=O)(=O)Cc4ccncc4)c3C2)CO[C@@H]1c1cc(F)ccc1F | 60 |  |  | > 100 |  |  | 
12 | N[C@H]1C[C@@H](N2Cc3[nH]nc(NS(=O)(=O)CC(F)(F)F)c3C2)CO[C@@H]1c1cc(F)ccc1F | 32 |  | > 100 | > 100 |  |  | 
13 | CC(C)S(=O)(=O)c1n[nH]c2c1CN([C@H]1CO[C@H](c3cc(F)ccc3F)[C@@H](N)C1)C2 | 16 |  | > 100 | > 100 |  |  | 
14 | N[C@H]1C[C@@H](N2Cc3[nH]nc(S(=O)(=O)c4ccccc4)c3C2)CO[C@@H]1c1cc(F)ccc1F | 14 |  |  |  |  |  | 
15 | Cn1cnc(S(=O)(=O)n2ncc3c2CN([C@H]2CO[C@H](c4cc(F)ccc4F)[C@@H](N)C2)C3)c1 | 45 |  |  |  |  |  | 
16 | CC(C)S(=O)(=O)n1cc2c(n1)CN([C@H]1CO[C@H](c3cc(F)ccc3F)[C@@H](N)C1)C2 | > 100 | 7 | > 100 | > 100 | 5.6 | 1.3 | bioavailability [6]: 93%
17 | CS(=O)(=O)c1n[nH]c2c1CN([C@H]1CO[C@H](c3cc(F)ccc3F)[C@@H](N)C1)C2 | 20 |  | > 100 |  |  |  | 
18 | N[C@H]1C[C@@H](N2Cc3[nH]nc(NC(=O)c4ccncc4)c3C2)CO[C@@H]1c1cc(F)ccc1F | 27 |  | > 100 |  |  |  | 
19 | N[C@H]1C[C@@H](N2Cc3cn(S(=O)(=O)c4cccc(C(F)(F)F)c4)nc3C2)CO[C@@H]1c1cc(F)ccc1F | > 100 |  | > 100 |  |  |  | 
20 | N[C@H]1C[C@@H](N2Cc3cn(S(=O)(=O)C4CCCC4)nc3C2)CO[C@@H]1c1cc(F)ccc1F | 50 | 41 |  |  | 0.9 | 1.5 | 
21 | CCC(=O)Nc1n[nH]c2c1CN([C@H]1CO[C@H](c3cc(F)ccc3F)[C@@H](N)C1)C2 | 47 | 60 | > 100 | > 100 | 0.7 | 2.2 | 
22 | N[C@H]1C[C@@H](N2Cc3[nH]nc(NS(=O)(=O)c4c[nH]cn4)c3C2)CO[C@@H]1c1cc(F)ccc1F | 6.3 |  |  |  |  |  | 
23 | N[C@H]1C[C@@H](N2Cc3cn(S(=O)(=O)C(F)(F)F)nc3C2)CO[C@@H]1c1cc(F)ccc1F | > 100 |  | > 100 | > 100 |  |  | 
24 | N[C@H]1C[C@@H](N2Cc3cnn(S(=O)(=O)C4CC4)c3C2)CO[C@@H]1c1cc(F)ccc1F | 54 | 24 |  | > 100 | 1.7 | 1.6 | bioavailability [6]: 79%
25 | Cn1cnc(S(=O)(=O)n2cc3c(n2)CN([C@H]2CO[C@H](c4cc(F)ccc4F)[C@@H](N)C2)C3)c1 | 95 |  |  |  |  |  | 
26 | N[C@H]1C[C@@H](N2Cc3cn(S(=O)(=O)c4ccccc4)nc3C2)CO[C@@H]1c1cc(F)ccc1F | > 100 |  |  |  |  |  | 
27 | CS(=O)(=O)n1cc2c(n1)CN([C@H]1CO[C@H](c3cc(F)ccc3F)[C@@H](N)C1)C2 [OMARIGLIPTIN] | > 100 |  | > 100 | > 100 | 48 |  | AUC/dose (Canis familiaris): 54 µM·h/mg/kg; clearance [5]: 0.9 mL/min/kg; half-life [7]: 22 h; bioavailability [8]: 100%; IC50 [2]: > 30 µM
